CXCR6 inh – CXCR6 receptor inhibitors, primary screen, cell-based, beta-arrestin, luminescence, CHO-K1 PathHunter, 1536-well; C-X-C chemokine receptor type 6 (Homo sapiens), O00574; inhibition, % at 20 µM; actives 0.36% (n = 360,000); AID 602244, 2012; in the data active means inhibition above about 34%, passing the limit was not always enough;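 further: antagonist mode with CXCL16 agonist at 10 nM final; 0% = 10 nM CXCL16 with DMSO and 100% = unstimulated wells without agonist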
APJ agonist – agonists of human apelin receptor APJ, primary screen, CHO-K1 cells, PathHunter beta-arrestin, luminescence; P35414; 0% DMSO wells, 100% apelin; activation, % at 20 µM; actives 0.11% (n = 330,000); AID 2520, 2010;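 active means activation more than six SD over the plate average, tested at 20 µM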;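 further: 0% = DMSO alone and 100% = apelin-13 at 10 nM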
Target sequence (P35414 whole entry, looked up): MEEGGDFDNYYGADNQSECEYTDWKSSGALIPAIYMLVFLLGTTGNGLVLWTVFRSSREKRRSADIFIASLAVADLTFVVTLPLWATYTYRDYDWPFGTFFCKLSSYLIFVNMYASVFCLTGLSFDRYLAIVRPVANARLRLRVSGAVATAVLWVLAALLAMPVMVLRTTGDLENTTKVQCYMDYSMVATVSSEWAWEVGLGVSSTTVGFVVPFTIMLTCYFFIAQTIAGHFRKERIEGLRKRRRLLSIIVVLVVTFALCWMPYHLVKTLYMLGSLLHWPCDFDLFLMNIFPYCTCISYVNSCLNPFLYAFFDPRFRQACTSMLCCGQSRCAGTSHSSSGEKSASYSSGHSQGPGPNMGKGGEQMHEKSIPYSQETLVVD
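assay system = CHO-K1 APJ beta-arrestin complementation cell line | input = cell density 1000 per well | dosing = compound 20 µM once, DMSO 1% | timing = compound 90 min 25 °C, reagent 1 h | measured by = luminescence from split beta-galactosidase complementation, Galacton Star/Emerald II substrate | read-out basis = APJ agonist activity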
EBI2 block – EBI2 receptor antagonists, beta-arrestin recruitment, primary screen, cell-based, luminescence, 7a,25-OHC stimulation, uHTS; inhibition, % at 5 µM; G-protein coupled receptor 183 (Homo sapiens), P32249; actives 0.81% (n = 360,000); AID 651636, 2012; 7a,25-OHC stimulated; in the data active means inhibition above about 38%;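 further: enzyme fragment complementation signal reports receptor beta-arrestin coupling in cells; 0% = agonist plus DMSO wells and 100% = wells without agonist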
m5-HT2A agonist – mouse Htr2a agonists via beta-arrestin recruitment, primary screen, cell-based, luminescence; 5-hydroxytryptamine receptor 2A (Mus musculus), P35363; CHO-K1 mHTR2A beta-arrestin complementation; percent of 30 µM serotonin response; activation, % at 7.6 µM; actives 0.66% (n = 360,000); AID 624169, 2012;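 active means activation above a run cutoff, the mean activation of all tested compounds plus 3 SD, cut at about 14% in these data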;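 further: 0% = plate median of compound wells and 100% = 30 µM serotonin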
APJ antag – antagonists of human apelin receptor APJ, primary screen, CHO-K1 cells, beta-arrestin complementation, luminescence; inhibition, % at 20 µM; AID 2521, 2010; P35414; actives 0.32% (n = 330,000);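 active means inhibition above about 40% at 20 µM, limit read from the data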;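 further: cells challenged with 10 nM apelin-13 agonist together with compound; plate controls were apelin-13 plus DMSO wells for no effect and DMSO wells lacking apelin-13 for full effect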
CCR6 antagonist – CCR6 receptor antagonists, primary screen, cell-based, CHO-K1, luminescence, beta-arrestin, uHTS. C-C chemokine receptor type 6 (Homo sapiens), P51684. CHO-K1 CCR6 PathHunter beta-arrestin, CCL20-stimulated. inhibition, % at 20 µM. actives 0.49% (n = 340,000);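 active means compounds whose inhibition of the agonist-driven luminescence signal at 20 µM reaches about 50%, limit read from the data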;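 further: cells stimulated with CCL20 at 14 nM final; plate controls were DMSO with CCL20 for no effect and DMSO without agonist for full effect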
CXCR6 antag conf – CXCR6 receptor antagonists, confirmation, cell-based, single concentration, beta-arrestin, luminescence; shares compounds with CXCR6 inh; CHO-K1 CXCR6 PathHunter beta-arrestin; inhibition, % at 20 µM; actives 65% (n = 700);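 active means mean inhibition over four retests above 40%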;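 further: receptor stimulated with 10 nM CXCL16 agonist; beta-galactosidase fragment complementation upon beta-arrestin recruitment to receptor; plate controls were CXCL16 plus DMSO for no effect and DMSO without CXCL16 for full effect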
Starred values were filed as active, the others as inactive; . = no result shown. Compounds with a hit are over-represented: about 2.1% of the library has one in this group of screens.

SMILES	CXCR6 inh	APJ agonist	EBI2 block	m5-HT2A agonist	APJ antag	CCR6 antagonist	CXCR6 antag conf
CN(C)S(=O)(=O)N1CCc2ccccc2C1	-6	-3	10	-2	11	-6	.
O=C(NCC1CCCO1)c1ccc(OC2CCN(C(=O)C3CC3)CC2)cc1 (stereo unspecified)	-5	0	2	0	-17	2	.
NC(=O)CC(NC(=O)Cc1cccc2ccccc12)c1ccc(NC2CCN(Cc3ccccc3)CC2)c([N+](=O)[O-])c1 (stereo unspecified)	11	3	-12	-3	-3	13	.
COc1ccc(-c2nnc3n2N=C(C)CS3)cc1	6	-2	-11	3	-11	6	.
CC1(C)CC(N2CCC(=O)NC2=S)CC(C)(C)N1	-8	-3	-3	1	-3	10	.
C[n+]1ccc(/C=N/Nc2nc(Cl)c(C#N)c(Cl)c2Cl)cc1	42*	-6	0	-4	37	56*	52*
CCOc1ccc(N(CC(=O)N/N=C/c2ccccn2)S(=O)(=O)c2ccc(Cl)cc2)cc1	40*	-10	5	-2	-9	19	41*
COc1ccc(NC(=S)N2CCC(C(O)(c3ccccc3)c3ccccc3)CC2)cc1	4	-1	21	-2	20	18	.
COc1cc(OC)c(/C=C2\C(=O)Nc3ccccc32)c(OC)c1	.	-2	.	.	9	13	.
Cc1ccc(NC(=O)c2cc(N3C(=O)C=CC3=O)ccc2N2CCOCC2)cc1	89*	.	0	2	.	.	28
Cc1ccc(S(=O)(=O)NCC(=O)OCC(=O)c2ccc(S(=O)(=O)N3CCCCC3)cc2)cc1C	56*	.	15	-6	.	72*	33
CC(Oc1cccc(Br)c1)C(=O)NNC(=O)c1ccccn1 (stereo unspecified)	52*	-4	-6	-13	15	48	56*
COc1ccccc1-c1noc(CCC(=O)Nc2cccc(C)c2)n1	62*	-4	8	-2	9	21	-5
COc1cccc(/C=C2/CCC(CN(C)C)C2=O)c1 (stereo unspecified)	71*	.	23	5	.	92*	54*
NN=C1c2ccccc2C(=O)C1C(=O)C(c1ccccc1)c1ccccc1 (stereo unspecified)	40*	.	0	-1	.	63*	34
COc1ccc(C(C(=O)NCc2ccccc2)N(Cc2cccnc2)C(=O)c2snc(C(N)=O)c2N)cc1OC (stereo unspecified)	-6	-1	-8	1	14	-1	.
Cc1ccc(-c2cc(C(=O)Nc3ccccc3C(N)=O)c3ccccc3n2)o1	47*	-5	11	3	28	18	1
COC(=O)c1ccc2nc(-c3ccc(C)cc3)c(Cc3ccc(C)cc3)n2c1	22	.	38	2	.	.	.
CCCc1ncc(C(O)c2cccc(OC)c2)n1C (stereo unspecified)	-4	0	-4	-2	-17	0	.
COCc1cc(C)nc(OCC(=O)N/N=C/c2ccccc2O)c1C#N	-7	3	-3	-2	21	-6	.
C#CCOCCOCCOCCNc1nc(N2CCOCC2)nc(N2CCN(C(=O)CCCCCCCCCCNC(=O)[C@@H]([C@H](C)CC)n3cc(CCCCCN)nn3)CC2)n1	1	1	-6	7	14	13	.
Cc1[nH]n(-c2ccccc2)c(=S)c1C=NCCCN=Cc1c(C)[nH]n(-c2ccccc2)c1=S	54*	0	7	2	-29	74*	74*
CCN(C(=O)COC(=O)c1cccnc1SC)C1CCCCC1	-6	-1	13	-4	8	4	.
Cc1csc2nc(COC(=O)CNC(=O)c3ccc(Cl)cc3)cc(=O)n12	12	-1	-4	4	8	4	.
O=C(C#Cc1ccccc1)c1ccccc1	71*	.	24	5	.	.	72*
